Laboratory results taken from PMC3297693 (Journal of Medicinal Chemistry, 2012).
Entries after “also recorded” stand apart in the source; their conditions may differ. Counter-ions that a name gives are not always drawn.

Assays:
full NCI 60 cell panel = assay: NCI 60 five-concentration screen, mean graph midpoint of all cell lines; assay type: cell-based; settings: Homo sapiens, 48 h; for GI50: read-out: GI50 MG-MID (mean GI50); for IC (TGI): read-out: TGI MG-MID
HT-29 colon cancer cells [1] = assay: Cell cycle distribution by flow cytometry; assay type: cell-based, Human; settings: HT-29 cells, 24 h
Method in brief: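 HT-29 cells grown in RPMI 1640 with 10% FBS and 2 mM L-glutamine (37 °C, 5% CO2). Test compound was added from a 10 mmol/L DMSO stock (0.01% DMSO final; DMSO-only controls) for 24 h. Cells were fixed in 70% ethanol at −20 °C for ≥12 h, treated with RNase A (10 μg/mL, 37 °C, 30 min) and stained with PI (50 μg/mL). DNA content was read by flow cytometry; one experiment representative of three.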

AMPK(Thr172) = assay: Kinase phosphorylation by Western blotting: AMPK; assay type: cell-based, Human; settings: HeLa cells, 1 μM, 3 h
Method in brief: (§1)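 HeLa cells in RPMI 1640/10% FBS/2 mM L-glutamine were exposed to 1 μM test compound for 3 h (0.01% DMSO). Lysates were cleared at 15,000 × g for 15 min and boiled 4 min, and 80 μg protein was run on SDS-PAGE. Proteins were blotted to nitrocellulose and probed with antibodies to total and phosphorylated kinase, then a peroxidase anti-rabbit IgG (1 h). Bands were detected by ECL chemiluminescence.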

mTOR(Ser2448) = assay: Kinase phosphorylation by Western blotting: mTOR; assay type: cell-based, Human; settings: HeLa cells, 1 μM, 3 h
Method in brief: as §1

HT-29 colon cancer cells [2] = assay: Intracellular ROS content with DHE; assay type: cell-based, Human; settings: HT-29 cells, 500 nM, 24 h
Method in brief: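 HT-29 cells were treated with 500 nM test compound for 24 h (0.01% DMSO; DMSO controls). They were then loaded with 5 μM dihydroethidium (from 10 mM DMSO stock) for 30 min at 37 °C to detect superoxide. Red fluorescence was read by flow cytometry with logarithmic amplification; one experiment representative of three to five.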

Akt(Ser473) = assay: Kinase phosphorylation by Western blotting: Akt; assay type: cell-based, Human; settings: HeLa cells, 1 μM, 3 h
Method in brief: as §1

Bax = Bax expression and translocation by confocal microscopy; assay type: cell-based, Human; settings: HT-29 cells, 500 nM, 24 h
ERK1/2(Thr202/Tyr204) = assay: Kinase phosphorylation by Western blotting: ERK1/2; assay type: cell-based, Human; settings: HeLa cells, 1 μM, 3 h
Method in brief: as §1

HT-29 colon cancer cells [3] = assay: Mitochondrial membrane potential with DiOC6; assay type: cell-based, Human; settings: HT-29 cells, 500 nM, 24 h
Method in brief: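 After 24 h in 500 nM test compound (0.01% DMSO; DMSO controls), HT-29 cells at 1×10^6 cells/mL were stained with 4 nM DiOC6 for 40 min at 37 °C in the dark. Cells were counterstained with PI at 5 μg/mL to exclude dead cells. Green fluorescence was read by flow cytometry with logarithmic amplification; one experiment representative of three to five.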

[4] = system: caspase proteases (DEVDase activity); assay: DEVDase; assay type: cell-based, Human; settings: HT-29 cells, 500 nM, 48 h
Method in brief: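 HT-29 cells in RPMI 1640/10% FBS were exposed to 500 nM test compound for 48 h, with 0.01% DMSO and DMSO-only controls. DEVD-hydrolysing caspase (DEVDase) activity was measured fluorometrically in cell extracts. Values are means ± s.e.m. of four determinations.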

JNK(Thr183/Tyr185) = assay: Kinase phosphorylation by Western blotting: JNK; assay type: cell-based, Human; settings: HeLa cells, 1 μM, 3 h
Method in brief: as §1

p38MAPK(Thr180/Tyr182) = assay: Kinase phosphorylation by Western blotting: p38MAPK; assay type: cell-based, Human; settings: HeLa cells, 1 μM, 3 h
Method in brief: as §1

HT-29 colon cancer cells [5] = assay: Cell viability by trypan blue exclusion; assay type: cell-based, Human; settings: HT-29 cells, 24 h, 100 or 500 nM tested
Method in brief: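 HT-29 cells in RPMI 1640/10% FBS/2 mM L-glutamine were plated at 2×10^4 cells/cm2. They were treated in triplicate for 24 h with 100 or 500 nM test compound (0.01% DMSO final; DMSO-only controls). Viable cells were counted by trypan blue exclusion. Values are means ± s.e.m. of three determinations.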

Renal = assay: NCI 60 five-concentration screen, renal subpanel; assay type: cell-based; settings: Homo sapiens, 48 h, read-out: TGI Renal
CNS = assay: cells; assay type: cell-based; settings: Homo sapiens, 48 h, read-out: TGI CNS
Leukemia = assay: cells; assay type: cell-based; settings: Homo sapiens, 48 h, read-out: TGI Leukemia
tubulin = tubulin (Bos taurus, UniProt Q6B856); assay: Tubulin assembly assay; assay type: biochemical, Bovine; settings: 10 μM tubulin, 20 min incubation at 30 °C
Ovarian = assay: NCI 60 five-concentration screen, ovarian subpanel; assay type: cell-based; settings: Homo sapiens, 48 h, read-out: TGI Ovarian
Breast = assay: NCI 60 five-concentration screen, breast subpanel; assay type: cell-based; settings: Homo sapiens, 48 h, read-out: TGI Breast
NSCLC = assay: NCI 60 five-concentration screen, NSCLC subpanel; assay type: cell-based; settings: Homo sapiens, 48 h, read-out: TGI NSCLC
Colon = assay: NCI 60 five-concentration screen, colon subpanel; assay type: cell-based; settings: Homo sapiens, 48 h, read-out: GI50 Colon
Melanoma = assay: NCI 60 five-concentration screen, melanoma subpanel; assay type: cell-based; settings: Homo sapiens, 48 h, read-out: TGI Melanoma
Prostate = assay: cells; assay type: cell-based; settings: Homo sapiens, 48 h, read-out: TGI Prostate

Chain of tubulin (Q6B856 whole entry): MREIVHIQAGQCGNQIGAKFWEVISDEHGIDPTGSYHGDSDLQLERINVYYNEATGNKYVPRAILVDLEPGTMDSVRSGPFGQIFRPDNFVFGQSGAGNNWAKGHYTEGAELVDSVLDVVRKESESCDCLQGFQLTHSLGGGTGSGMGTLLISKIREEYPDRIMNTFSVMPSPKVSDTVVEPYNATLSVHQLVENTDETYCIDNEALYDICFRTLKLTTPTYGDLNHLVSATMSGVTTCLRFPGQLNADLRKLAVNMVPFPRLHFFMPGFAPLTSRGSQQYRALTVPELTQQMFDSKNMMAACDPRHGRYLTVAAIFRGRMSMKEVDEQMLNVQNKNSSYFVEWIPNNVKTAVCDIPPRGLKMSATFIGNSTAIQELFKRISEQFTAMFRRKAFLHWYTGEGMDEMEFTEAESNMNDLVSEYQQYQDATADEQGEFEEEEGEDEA
Chain of tubulin (P81947 whole entry partner): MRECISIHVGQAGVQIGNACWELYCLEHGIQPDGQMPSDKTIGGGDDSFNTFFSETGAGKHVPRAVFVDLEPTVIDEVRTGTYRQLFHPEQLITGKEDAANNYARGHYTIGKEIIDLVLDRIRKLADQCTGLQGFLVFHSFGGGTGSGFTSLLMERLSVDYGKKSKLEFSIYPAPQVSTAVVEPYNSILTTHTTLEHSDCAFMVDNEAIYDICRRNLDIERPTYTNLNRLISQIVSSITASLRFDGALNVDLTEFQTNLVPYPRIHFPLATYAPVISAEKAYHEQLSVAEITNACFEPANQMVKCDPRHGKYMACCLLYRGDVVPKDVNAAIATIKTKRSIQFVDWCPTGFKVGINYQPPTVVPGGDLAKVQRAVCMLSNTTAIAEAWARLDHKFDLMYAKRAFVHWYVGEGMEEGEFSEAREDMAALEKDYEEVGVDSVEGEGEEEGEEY

## Cc1cn2c(/C=C3/C(=O)Nc4cc(Cl)ccc43)c(C)nc2s1 [Compound 4]
Full NCI 60 cell panel
  GI50: 2 µM
  IC (TGI): 51.3 µM

## Cc1cn2c(/C=C3/C(=O)Nc4c3ccc3ccccc43)c(C)nc2s1 [Compound 5]
HT-29 colon cancer cells [1]
  concentration that induced accumulation of cells in the G2/M phase: 500 nM
AMPK(Thr172)
  AMPK(Thr172) phosphorylation: did not significantly influence
Full NCI 60 cell panel
  IC (TGI): 19.9 µM
mTOR(Ser2448)
  mTOR(Ser2448) phosphorylation: did not significantly influence
HT-29 colon cancer cells [2]
  superoxide formation (intracellular ROS content): marked increase in superoxide formation
Akt(Ser473)
  Akt(Ser473) phosphorylation: did not significantly influence
Bax
  cellular content of Bax: significant increase in the cellular content of Bax
ERK1/2(Thr202/Tyr204)
  ERK1/2(Thr202/Tyr204) phosphorylation/activation: did not significantly influence
HT-29 colon cancer cells [3]
  mitochondrial membrane potential (ΔΨm): marked disruption of ΔΨm
[4]
  activity of effector caspases (DEVDase activity): significantly increased
JNK(Thr183/Tyr185)
  JNK(Thr183/Tyr185) phosphorylation/activation: did not significantly influence
p38MAPK(Thr180/Tyr182)
  p38MAPK(Thr180/Tyr182) phosphorylation/activation: did not significantly influence
HT-29 colon cancer cells [5]
  concentration that triggered cell death (reduction in cell viability): 500 nM

## Cc1nn2c(/C=C3/C(=O)Nc4ccc(F)cc43)c(C)nc2s1 [Compound 7]
Full NCI 60 cell panel
  GI50: 15.1 µM
  IC (TGI): 91.2 µM
Renal
  IC (TGI): 91.2 µM

## Cc1nn2c(/C=C3/C(=O)Nc4c3ccc3ccccc43)c(C)nc2s1 [Compound 9]
Full NCI 60 cell panel
  GI50: 0.5 µM
  IC (TGI): 8.51 µM
CNS
  IC (TGI): 4.9 µM

## Cc1ccc(-c2nc3sc(C)cn3c2/C=C2/C(=O)Nc3cc(C)c(O)cc32)cc1 [Compound 11]
Full NCI 60 cell panel
  GI50: 22.9 µM
  IC (TGI): 83.2 µM
Leukemia
  IC (TGI): 83.2 µM

## Cc1ccc(-c2nc3sc(C)cn3c2/C=C2/C(=O)N(C)c3ccccc32)cc1 [Compound 12]
Full NCI 60 cell panel
  GI50: 16.6 µM
  IC (TGI): 83.2 µM

## COc1ccc2c(c1)/C(=C\c1c(-c3ccc(C)cc3)nc3sc(C)cn13)C(=O)N2C [Compound 13]
Full NCI 60 cell panel
  GI50: 13.8 µM

## COc1ccc2c(c1)/C(=C\c1c(-c3ccc(Cl)cc3)nc3sc(C)nn13)C(=O)N2 [Compound 16]
Full NCI 60 cell panel
  GI50: 93.3 µM

## Cc1nn2c(/C=C3/C(=O)Nc4ccc(F)cc43)c(-c3ccc(Cl)cc3)nc2s1 [Compound 17]
Full NCI 60 cell panel
  GI50: 37.1 µM
  IC (TGI): 93.3 µM

## COc1cc(-c2nc3sc(C)cn3c2/C=C2/C(=O)Nc3ccccc32)c(Br)c(OC)c1OC [Compound 24]
Full NCI 60 cell panel
  GI50: 28.8 µM
  IC (TGI): 77.6 µM

## O=C1Nc2ccccc2/C1=C\c1c(-c2ccccn2)nc2sccn12 [Compound 28]
Full NCI 60 cell panel
  GI50: 1.15 µM
  IC (TGI): 50.1 µM

## O=C1Nc2ccc(Cl)cc2C1=Cc1c(-c2ccccn2)nc2sccn12 [Compound 29]
tubulin
  Inhibition of tubulin assembly IC50 (μM) ± SD: an IC50 could not be obtained
Full NCI 60 cell panel
  GI50: 0.83 µM

## O=C1Nc2cc(Cl)ccc2C1=Cc1c(-c2ccccn2)nc2sccn12 [Compound 30]
Full NCI 60 cell panel
  GI50: 0.18 µM
  IC (TGI): 14.1 µM

## COc1ccc2c(c1)/C(=C\c1c(-c3ccccn3)nc3sccn13)C(=O)N2 [Compound 31]
HT-29 colon cancer cells [1]
  concentration that induced accumulation of cells in the G2/M phase: 100 nM
AMPK(Thr172)
  AMPK(Thr172) phosphorylation: only slightly inhibited
Full NCI 60 cell panel
  IC (TGI): 3.39 µM
mTOR(Ser2448)
  mTOR(Ser2448) phosphorylation: no significant effect
Akt(Ser473)
  Akt(Ser473) phosphorylation: strongly reduced; also recorded: selectively and strongly inhibited
ERK1/2(Thr202/Tyr204)
  ERK1/2(Thr202/Tyr204) phosphorylation/activation: slightly decreased
[4]
  activity of effector caspases (DEVDase activity): significantly increased
Leukemia
  IC (TGI): 0.58 µM
JNK(Thr183/Tyr185)
  JNK(Thr183/Tyr185) phosphorylation/activation: slightly decreased
p38MAPK(Thr180/Tyr182)
  p38MAPK(Thr180/Tyr182) phosphorylation/activation: slightly decreased
HT-29 colon cancer cells [5]
  concentration that triggered cell death (reduction in cell viability): 100 nM

## COc1nc2sccn2c1/C=C1/C(=O)Nc2ccccc21 [Compound 33]
Full NCI 60 cell panel
  GI50: 0.39 µM
  IC (TGI): 22.9 µM

## COc1nc2sccn2c1/C=C1/C(=O)Nc2cccc(Cl)c21 [Compound 34]
Full NCI 60 cell panel
  IC (TGI): 57.5 µM

## COc1nc2sccn2c1/C=C1/C(=O)Nc2ccc(Cl)cc21 [Compound 35]
Full NCI 60 cell panel
  GI50: 2.82 µM
  IC (TGI): 55 µM

## COc1nc2sccn2c1/C=C1/C(=O)Nc2cc(Cl)ccc21 [Compound 36]
Full NCI 60 cell panel
  GI50: 0.44 µM
  IC (TGI): 31.6 µM

## COc1nc2sccn2c1C=C1C(=O)Nc2ccc(F)cc21 [Compound 37]
Full NCI 60 cell panel
  GI50: 5.01 µM
  IC (TGI): 52.5 µM
Leukemia
  IC (TGI): 52.5 µM

## COc1ccc2c(c1)C(=Cc1c(OC)nc3sccn13)C(=O)N2 [Compound 38]
HT-29 colon cancer cells [1]
  concentration that induced accumulation of cells in the G2/M phase: 100 nM
AMPK(Thr172)
  AMPK(Thr172) phosphorylation: only slightly inhibited
Full NCI 60 cell panel
  GI50: 0.07 µM
  IC (TGI): 19.1 µM
mTOR(Ser2448)
  mTOR(Ser2448) phosphorylation: no significant effect
Akt(Ser473)
  Akt(Ser473) phosphorylation: strongly reduced; also recorded: selectively and strongly inhibited
ERK1/2(Thr202/Tyr204)
  ERK1/2(Thr202/Tyr204) phosphorylation/activation: slightly decreased
[4]
  activity of effector caspases (DEVDase activity): significantly increased
JNK(Thr183/Tyr185)
  JNK(Thr183/Tyr185) phosphorylation/activation: slightly decreased
p38MAPK(Thr180/Tyr182)
  p38MAPK(Thr180/Tyr182) phosphorylation/activation: slightly decreased
HT-29 colon cancer cells [5]
  concentration that triggered cell death (reduction in cell viability): 100 nM

## COc1ccc2c(c1)C(=Cc1c(OC)nc3sccn13)C(=O)N2C [Compound 39]
Full NCI 60 cell panel
  GI50: 0.54 µM
  IC (TGI): 34.7 µM
Leukemia
  IC (TGI): 4.9 µM

## COc1nc2sccn2c1/C=C1/C(=O)N(C)c2ccccc21 [Compound 40]
Full NCI 60 cell panel
  GI50: 6.31 µM
  IC (TGI): 72.4 µM
Ovarian
  IC (TGI): 72.4 µM

## CC[C@]1(O)C[C@H]2CN(CCc3c([nH]c4ccccc34)[C@@](C(=O)OC)(c3cc4c(cc3OC)N(C=O)[C@H]3[C@@](O)(C(=O)OC)[C@H](OC(C)=O)[C@]5(CC)C=CCN6CC[C@]43[C@@H]65)C2)C1 [Vincristine sulfate, reference compound]
Breast
  IC (TGI): 7.94 µM
NSCLC
  IC (TGI): 15.8 µM
Full NCI 60 cell panel
  GI50: 0.2 µM
  IC (TGI): 10 µM
CNS
  IC (TGI): 6.31 µM
Colon
  GI50: 0.1 µM
Leukemia
  IC (TGI): 15.8 µM
Renal
  IC (TGI): 19.9 µM
Ovarian
  IC (TGI): 19.9 µM
Melanoma
  IC (TGI): 7.94 µM
Prostate
  IC (TGI): 6.31 µM
